Screens: PubChem, Broad Institute
ERAP1 inh: ERAP1 (human) enzyme inhibition; Q9NZ08; recombinant ERAP1, Leu-AMC fluorescence, 60 min; inhibition, % at 10.7 µM; 340,000 compounds, 0.15% hits;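 active means mean replicate inhibition of at least 30%, or all replicates individually reaching that 30% level; inactive means mean below 30% and not every replicate reaching it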;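 further: 0% = neutral control wells and 100% = L-leucinethiol positive control wells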
Ecoli rRNA inh: inhibitors of bacterial rRNA selective over humanized ribosomes | E. coli WT GFP vs humanized-ribosome RFP mutants, fluorescence, 24 h; stronger effect = lower value; DMSO median 0, no signal -100 | GFP signal change (wild-type ribosome), % (no concentration beside the values) | 350,000 compounds, 1.6% hits | AID 720706;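 active means significant combined selectivity score with lowered wild-type GFP, culture density cut under 30%, mutant RFP and density less affected; inactive means any of these conditions unmet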
FGF22 binding: shifts melting point of recombinant human FGF22. recombinant FGF22 thermal shift, SYPRO orange fluorescence; percent of sucrose octasulfate shift, DMSO zero. activity (Tm shift, normalised), % at 9.99 µM. AID 651658. 340,000 compounds, 1.5% hits;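 active means mean Tm shift, scaled 0 neutral to 100 positive control, at about 1.3% or above, every replicate too, limit read from the data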
Target sequence (Q9HCT0 whole entry, looked up): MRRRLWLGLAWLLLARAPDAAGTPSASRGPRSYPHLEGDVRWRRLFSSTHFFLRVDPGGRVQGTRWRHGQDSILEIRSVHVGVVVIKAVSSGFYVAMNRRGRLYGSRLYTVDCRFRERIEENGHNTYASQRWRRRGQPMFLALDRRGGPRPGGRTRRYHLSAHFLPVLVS
Cneo AK release: Cryptococcus neoformans lysis via adenylate kinase release; C. neoformans lysis, adenylate kinase release luminescence, 4 h; normalised: neutral wells 0, clomiphene wells 100; 360,000 compounds, 0.2% hits; lysis activity, % at 15 µM;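 active means mean lysis activity across replicates of at least 80%, whatever share of replicates individually reach that level; inactive means mean lysis activity below 80%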
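Material: C. neoformans cells | Amount: Yeast cell density of 5 × 10^6 cells/mL | Medium: Fresh YPD growth medium | Dosing: Single dose | Times: Static 4 h at 37 °C with compound, 1 h detection | Detection: AK luminescence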
Env fusion inh: inhibitors of HIV Env-mediated cell fusion. 360,000 compounds, 1.1% hits. AID 651610. HeLa-JRFL Env/CEM21 cell fusion, luciferase. inhibition, % at 12.3 µM;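 active means mean replicate inhibition score of at least 50 and every replicate individually at or above 50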;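 further: 0% = plate neutral controls and 100% = maraviroc near 300 nM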
PGC1a acetyl inh: lowers PGC1a acetylation signal in U2OS cells. AlphaScreen anti-acetyl-lysine; with virally co-expressed GCN5 acetyltransferase. inhibition, % at 15.6 µM. 350,000 compounds, 0.17% hits. AID 651687;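 active means every replicate shows inhibition of at least 40%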;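 further: 0% = neutral control wells and 100% = positive control wells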
* = called active by the depositor; [ ] = another dose, or the depositor's remark. This is a sample that favours compounds with a hit; in the whole collection about 3.5% have one here.

Screening O=S(=O)(c1ccc(Cl)cc1)N1CCC(n2cnc3cc(C(F)(F)F)ccc32)CC1 returned Env fusion inh 64* and PGC1a acetyl inh 17.
`Cc1ccc(NC(=O)CN2CCN(Cc3ccccc3)CC2)c(Br)c1` gave ERAP1 inh -6, Ecoli rRNA inh -23*, FGF22 binding 0, Cneo AK release 1, Env fusion inh -5 and PGC1a acetyl inh -24.
`Cn1c(Cc2cccc3ccccc23)nnc1SCC(=O)N1CCN(c2ccccc2)CC1` gave ERAP1 inh 1, Ecoli rRNA inh -3, Cneo AK release 2 and Env fusion inh 63*.
CC(C)Cc1nc2ccccc2n1CCc1ccccc1 was read as ERAP1 inh 1, FGF22 binding 43* and Env fusion inh -22.
For O=C1/C(=C/c2cccc(Cl)c2)SC(=S)N1CCC(=O)N1CCCCC1CCO (stereo unspecified) the results were ERAP1 inh -4, Ecoli rRNA inh -22*, FGF22 binding 0, Cneo AK release 1 and Env fusion inh 0.
For Cc1onc(-c2ccccc2Cl)c1C(=O)N[C@@H](C)c1ccccc1 the results were ERAP1 inh -3, Ecoli rRNA inh -21*, FGF22 binding 0, Cneo AK release -1, Env fusion inh -1 and PGC1a acetyl inh -3.
Screening COCC(C)n1c(C)cc(C(=O)Cn2c(=O)oc3ccccc32)c1C (stereo unspecified) returned Cneo AK release 2 and PGC1a acetyl inh 1.
`S=c1[nH]c2ccccc2o1` gave ERAP1 inh 0, Ecoli rRNA inh 20 and Env fusion inh 3.
Screening CCCNC(=O)Cn1c(-c2ccc(F)cc2)cc(C(=O)OCC)c1C returned ERAP1 inh 1, Ecoli rRNA inh 6, FGF22 binding 43* and Env fusion inh 14.
For COc1ccc(C2=Nc3ccc(C)cc3C(c3ccccc3)N2CC(=O)NN)cc1 (stereo unspecified) the results were ERAP1 inh -3, Ecoli rRNA inh 1, FGF22 binding 0, Env fusion inh 2 and PGC1a acetyl inh -2.
O=C(O)CC(Sc1n[nH]c(=S)s1)C(=O)O (stereo unspecified) was read as ERAP1 inh 34*, Ecoli rRNA inh 3, FGF22 binding 0, Cneo AK release -3, Env fusion inh 1 and PGC1a acetyl inh -1.
O=C(Nc1ccc(C(F)(F)F)cc1)N[C@@H]1CC[C@H](CCn2cc(C3(O)CCCC3)nn2)O[C@H]1CO was read as ERAP1 inh 0, Ecoli rRNA inh -4, FGF22 binding 0, Cneo AK release 0, Env fusion inh -11[16.7 µM] and PGC1a acetyl inh 1.
CC[C@@]12C(=O)N(c3ccc(C)cc3)C(=O)N1[C@H](c1ccc(OC)cc1)[C@@H]1C(=O)N(C(C)(C)C)C(=O)[C@@H]12 was read as ERAP1 inh 0, Ecoli rRNA inh 2, FGF22 binding 0, Cneo AK release 0, Env fusion inh 80* and PGC1a acetyl inh -14.
`Cc1nc2ccccn2c1C(=O)CSc1ccccc1` gave ERAP1 inh 0, Ecoli rRNA inh -37*, FGF22 binding 0, Env fusion inh -1 and PGC1a acetyl inh 14.
Oc1c(CN2CCCCC2)ccc2cccnc12 was read as ERAP1 inh 10, Ecoli rRNA inh -13*, FGF22 binding -1, Cneo AK release -9, Env fusion inh 4 and PGC1a acetyl inh 25.
C[C@@H]1CN([C@@H](C)CO)C(=O)c2cc(-c3ccccc3F)cnc2O[C@H]1CN(C)C(=O)NC1CCCCC1 was read as ERAP1 inh -4, Ecoli rRNA inh -3, FGF22 binding 0, Cneo AK release -4, Env fusion inh -2[16.7 µM] and PGC1a acetyl inh 4.
O=C(Oc1ccc[nH]c1=O)c1cc([N+](=O)[O-])cc([N+](=O)[O-])c1 was read as ERAP1 inh 3, Ecoli rRNA inh 1, FGF22 binding 0, Cneo AK release 0, Env fusion inh -32 and PGC1a acetyl inh 53*.
`COc1cc2[nH]c(C(=O)NCC3CCCO3)cc2c(OC)c1OC` (stereo unspecified) gave ERAP1 inh 0, Ecoli rRNA inh 14, FGF22 binding 0, Cneo AK release 1, Env fusion inh -12 and PGC1a acetyl inh -7.
`COc1cccc(CN(Cc2cccnc2)S(=O)(=O)c2ccc(-n3cnnn3)c(C)c2)c1` gave ERAP1 inh -4, Ecoli rRNA inh -25*, FGF22 binding 0, Cneo AK release -2 and PGC1a acetyl inh -3.
For Cc1c(C(=O)N(Cc2ccccc2)C2CCS(=O)(=O)C2)oc2ccccc12 (stereo unspecified) the results were ERAP1 inh 6, Ecoli rRNA inh 1, FGF22 binding 0, Cneo AK release -2, Env fusion inh -9 and PGC1a acetyl inh 16.
CCOc1ccccc1NC(=O)c1nc(-c2ccccc2)oc1C was read as ERAP1 inh 0, Ecoli rRNA inh 12, FGF22 binding 43* and Env fusion inh -8.
CC(C)(C)OC(=O)NCCc1nnc(SCc2ccccc2)o1 was read as ERAP1 inh 4, Ecoli rRNA inh 5, FGF22 binding 0, Cneo AK release 4, Env fusion inh 3 and PGC1a acetyl inh 10.
For O=C(CCC(=O)N1CCN(c2ccc(F)cc2)CC1)c1ccccc1 the results were ERAP1 inh 3, Ecoli rRNA inh -6, FGF22 binding 0, Cneo AK release -1, Env fusion inh -3 and PGC1a acetyl inh 2.
O=C1NC(Cc2c[nH]c3ccccc23)C(=O)N1Cc1cccc2ccccc12 (stereo unspecified) was read as ERAP1 inh 0, Ecoli rRNA inh -27, FGF22 binding 43*, Cneo AK release 0 and Env fusion inh 41.
Screening CCCN(C(=O)/C=C/c1nc2ccccc2s1)C1CCS(=O)(=O)C1 (stereo unspecified) returned ERAP1 inh 3, Ecoli rRNA inh -1, FGF22 binding 0, Cneo AK release 0, Env fusion inh -1 and PGC1a acetyl inh 5.
COc1ccc(/C(N)=N/OC(=O)C2CCCCC2)cc1OC was read as ERAP1 inh 0, Ecoli rRNA inh -7, FGF22 binding 0, Cneo AK release -5 and Env fusion inh -71.
For Cc1cc(C(=O)CSc2nnnn2-c2ccc(O)cc2)c(C)n1C the results were ERAP1 inh -1, Ecoli rRNA inh -26*, FGF22 binding 1, Env fusion inh -5 and PGC1a acetyl inh -31.
CSc1ncccc1C(=O)OC(C)C(=O)Nc1ccc2c(c1)OCCO2 (stereo unspecified) was read as ERAP1 inh -2, FGF22 binding 0, Cneo AK release 0, Env fusion inh 5 and PGC1a acetyl inh -4.
For COc1ccc(C2c3[nH]c4ccccc4c3CCN2C(=O)c2cc3ncccn3n2)c(F)c1 (stereo unspecified) the results were ERAP1 inh -1, Ecoli rRNA inh -4, FGF22 binding 43*, Cneo AK release -6, Env fusion inh 6 and PGC1a acetyl inh -41.
COc1ccc(CNS(=O)(=O)c2ccc(F)cc2Br)cc1 was read as ERAP1 inh -1, Ecoli rRNA inh -4, FGF22 binding 0, Cneo AK release 0, Env fusion inh -17 and PGC1a acetyl inh -11.
`Cc1cc(/C=N/Nc2ncnc(N)c2[N+](=O)[O-])c(C)n1-c1ccccc1` gave ERAP1 inh 1, Ecoli rRNA inh -6, FGF22 binding 0, Cneo AK release -3, Env fusion inh 55* and PGC1a acetyl inh -1.
